Data published in ChEMBL document CHEMBL1134552, “Synthesis of cytotoxic 6E-hydroximino-4-ene steroids: structure/activity studies” (J Med Chem, 2001).
In brackets after ≈: the same amount, converted by molar mass.

Key:
Assay type in all cases: functional, cell-based
SK-MEL-28 = assay: In vitro antitumor activity against MEL-28 tumor cells.; conditions: Homo sapiens
Procedure, shortened: (§1)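 Adherent lines (human lung A-549, colon HT-29, MEL-28) grown in EMEM/neaa with 5% FCS. Cells plated at 1×10^4 per well in 1 mL medium containing graded sample concentrations, with drug-free growth controls, in duplicate. Incubated 3 days at 37 °C, 5% CO2. Stained with 0.1% crystal violet, or trypsinized and Coulter-counted. IC50 taken from dose–response curves of growth relative to controls.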

HT-29 = assay: In vitro antitumor activity against HT-29 tumor cells.; conditions: Homo sapiens; procedure, shortened: as §1
P388 = assay: In vitro antitumor activity against P-388 tumor cells.; conditions: Mus musculus
Procedure, shortened: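 P-388 lymphoid neoplasm from DBA/2 mouse, grown in suspension in EMEM/neaa with 5% FCS. Seeded at 1×10^4 cells per well in 1 mL medium holding a range of sample concentrations, with drug-free controls, duplicate wells. Incubated 3 days at 37 °C, 5% CO2, 98% humidity. Cells counted by Coulter counter; IC50 read from dose–response curves of % growth versus untreated cultures.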

A549 = assay: In vitro antitumor activity against A-549 tumor cells.; conditions: Homo sapiens; procedure, shortened: as §1

SMILES | IC50 (SK-MEL-28) | IC50 (HT-29) | IC50 (P388) | IC50 (A549)
CC(C)[C@H](C)[C@@]1(C)C[C@@H]1[C@@H](C)C1CCC2C3C/C(=N\O)C4=CC(=O)CC[C@]4(C)C3CC[C@@]21C (stereo partly specified) | 5 µg/mL (≈ 11 µM) | 5 µg/mL (≈ 11 µM) | 5 µg/mL (≈ 11 µM) | 5 µg/mL (≈ 11 µM)
CC[C@H](CCC(C)[C@H]1CCC2C3C/C(=N\O)C4=CC(=O)CC[C@]4(C)C3CC[C@@]21C)C(C)C (stereo partly specified) | 10 µg/mL (≈ 22.6 µM) | 10 µg/mL (≈ 22.6 µM) | 10 µg/mL (≈ 22.6 µM) | 10 µg/mL (≈ 22.6 µM)
CC(C)CCCC(C)[C@H]1CCC2C3C/C(=N\O)C4=CC=CC[C@]4(C)C3CC[C@@]21C (stereo partly specified) | 5 µg/mL (≈ 12.6 µM) | 5 µg/mL (≈ 12.6 µM) | 5 µg/mL (≈ 12.6 µM) | 5 µg/mL (≈ 12.6 µM)
CC(C)CCCC(C)[C@H]1CCC2C3C/C(=N\O)C4=CC(=O)CC[C@]4(C)C3CC[C@@]21C (stereo partly specified) | 2.5 µg/mL (≈ 6.04 µM) | 1.25 µg/mL (≈ 3.02 µM) | 1.25 µg/mL (≈ 3.02 µM) | 1.25 µg/mL (≈ 3.02 µM)
CC(C)CCC[C@@H](C)C1CCC2C3C/C(=N\O)C4=C[C@@H](O)CC[C@]4(C)C3CC[C@@]21C (stereo partly specified) | 10 µg/mL (≈ 24.1 µM) | 10 µg/mL (≈ 24.1 µM) | 10 µg/mL (≈ 24.1 µM) | 10 µg/mL (≈ 24.1 µM)
C[C@]12CCC(=O)C=C1/C(=N/O)CC1C2CC[C@]2(C)C(=O)CCC12 (stereo partly specified) | 5 µg/mL (≈ 15.9 µM) | 5 µg/mL (≈ 15.9 µM) | 5 µg/mL (≈ 15.9 µM) | 5 µg/mL (≈ 15.9 µM)
CC(C)CCCC(C)[C@H]1CCC2C3C/C(=N\O)C4=C[C@H](O)[C@H](O)C[C@]4(C)C3CC[C@@]21C (stereo partly specified) | 1.25 µg/mL (≈ 2.9 µM) | 1.25 µg/mL (≈ 2.9 µM) | 1.25 µg/mL (≈ 2.9 µM) | 1.25 µg/mL (≈ 2.9 µM)
CC(C)CCCC(C)[C@H]1CCC2C3C/C(=N\O)C4=CC(=O)[C@@H](O)C[C@]4(C)C3CC[C@@]21C (stereo partly specified) | 0.125 µg/mL (≈ 0.291 µM) | 0.25 µg/mL (≈ 0.582 µM) | 0.25 µg/mL (≈ 0.582 µM) | 0.125 µg/mL (≈ 0.291 µM)
CC(C)[C@H](C)[C@@]1(C)C[C@@H]1[C@@H](C)C1CCC2C3C/C(=N\O)C4=C[C@@H](O)CC[C@]4(C)C3CC[C@@]21C (stereo partly specified) | 10 µg/mL (≈ 21.9 µM) | 10 µg/mL (≈ 21.9 µM) | 10 µg/mL (≈ 21.9 µM) | 10 µg/mL (≈ 21.9 µM)
C[C@]12CCC(=O)C=C1/C(=N/O)CC1C2CC[C@@]2(C)C1CC[C@@H]2O (stereo partly specified) | 5 µg/mL (≈ 15.8 µM) | 5 µg/mL (≈ 15.8 µM) | 5 µg/mL (≈ 15.8 µM) | 5 µg/mL (≈ 15.8 µM)

Next, values leading:

IC50 (SK-MEL-28) | IC50 (HT-29) | IC50 (P388) | IC50 (A549) | SMILES
1.25 µg/mL (≈ 2.9 µM) | 1.25 µg/mL (≈ 2.9 µM) | 1.25 µg/mL (≈ 2.9 µM) | 1.25 µg/mL (≈ 2.9 µM) | CC(C)CCCC(C)[C@H]1CCC2C3C/C(=N\O)C4=C[C@@H](O)[C@@H](O)C[C@]4(C)C3CC[C@@]21C (stereo partly specified)
5 µg/mL (≈ 16.6 µM) | 5 µg/mL (≈ 16.6 µM) | 5 µg/mL (≈ 16.6 µM) | 5 µg/mL (≈ 16.6 µM) | C[C@@]12CCCC1C1C/C(=N\O)C3=CC(=O)CC[C@]3(C)C1CC2 (stereo partly specified)
0.125 µg/mL (≈ 0.291 µM) | 0.25 µg/mL (≈ 0.582 µM) | 0.25 µg/mL (≈ 0.582 µM) | 0.125 µg/mL (≈ 0.291 µM) | CC(C)CCCC(C)[C@H]1CCC2C3C/C(=N\O)C4=CC(=O)[C@H](O)C[C@]4(C)C3CC[C@@]21C (stereo partly specified)
0.125 µg/mL (≈ 0.292 µM) | 0.25 µg/mL (≈ 0.585 µM) | 0.5 µg/mL (≈ 1.17 µM) | 0.125 µg/mL (≈ 0.292 µM) | CC(C)CCCC(C)[C@H]1CCC2C3C/C(=N\O)C4=CC(=O)C(O)=C[C@]4(C)C3CC[C@@]21C (stereo partly specified)
